From ChEMBL document CHEMBL1159085, “Proteasome inhibition in human breast cancer cells with high catechol-O-methyltransferase activity by green tea polyphenol EGCG analogs” (Bioorg Med Chem, 2010)
Activity calls are given as the source filed them. The rule behind the calls is not given here.

Tests used:
[1] = test system: MDA-MB-231; test: Antiproliferative activity against human MDA-MB-231 cells with high catechol-O-methyltransferase activity at 25 uM after 24 hrs by MTT assay; format: functional; details: for inhibition at 25 µM: MDA-MB-231, 24 h
Method in brief: (§1)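 MDA-MB-231 cells were grown in RPMI 1640 with 10% FBS, 100 units/ml penicillin and 100 μg/ml streptomycin at 37°C and 5% CO2. Triplicate wells were exposed to 25 or 50 μM compound for 24 h. MTT (1 mg/ml) was then added for 3 h at 37°C, and the formazan was dissolved in DMSO after the medium was removed.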

[2] = test system: MDA-MB-231; test: Inhibition of chymotrypsin like activity of 20S proteasome in human MDA-MB-231 cells assessed as cleavage of Suc-LLVY-AMC substrate after 2 hrs by fluorogenic assay; format: cell-based
Method in brief: (§2)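 Crude MDA-MB-231 cell extract (5.7 μg) was used as the source of 26S proteasome. It was incubated with compound at a range of concentrations, or with solvent, plus 20 μM Suc-LLVY-AMC in 20 mM Tris-HCl, pH 7.5, for 2 h at 37°C. Chymotrypsin-like activity was read by fluorescence at 355 nm excitation and 460 nm emission.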

[3] = test system: MDA-MB-231; test: Antiproliferative activity against human MDA-MB-231 cells at 25 to 50 uM after 24 hrs by MTT assay; format: functional; method in brief: as §1
[4] = test system: MDA-MB-231; test: Antiproliferative activity against human MDA-MB-231 cells with high catechol-O-methyltransferase activity at 50 uM after 24 hrs by MTT assay; format: functional; method in brief: as §1
[5] = Inhibition of chymotrypsin like activity of proteasome; format: subcellular
[6] = species: Oryctolagus cuniculus; test: (§3) Inhibition of chymotrypsin like activity of rabbit 20S proteasome assessed as cleavage of Suc-LLVY-AMC substrate after 2 hrs by fluorogenic assay
Method in brief: (§4)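 Purified rabbit 20S proteasome (35 ng) was incubated with 20 μM Suc-LLVY-AMC in 20 mM Tris-HCl, pH 7.5, with compound at various concentrations or solvent, for 2 h at 37°C. Fluorogenic substrate hydrolysis was then measured at 355 nm excitation and 460 nm emission.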

[7] = test system: MDA-MB-231; test: Inhibition of chymotrypsin like activity of 20S proteasome in human MDA-MB-231 cells lysates with high catechol-O-methyltransferase activity assessed as cleavage of Suc-LLVY-AMC substrate at 10 uM after 2 hrs by fluorogenic assay
Method in brief: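 MDA-MB-231 cell extract (5.7 μg protein) incubated with test agent or solvent and 20 μM Suc-LLVY-AMC in 20 mM Tris–HCl pH 7.5 for 2 h at 37°C. Chymotrypsin-like activity read as AMC fluorescence (ex 355 nm, em 460 nm).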

[8] = test system: MDA-MB-231; test: Inhibition of chymotrypsin like activity of 20S proteasome in COMT inhibitor 3,5-dinitrocatechol pretreated human MDA-MB-231 cells lysates with high catechol-O-methyltransferase activity assessed as cleavage of Suc-LLVY-AMC substrate at 10 uM after 2 hrs by fluorogenic assay; format: cell-free
Method in brief: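 MDA-MB-231 cell extract (5.7 μg) was pre-treated with 10 μM 3,5-dinitrocatechol for 20 min. Compound and 20 μM Suc-LLVY-AMC were then added in 20 mM Tris-HCl, pH 7.5, and incubated for 2 h at 37°C. AMC release was read by fluorescence at 355 nm excitation and 460 nm emission.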

[9] = species: Oryctolagus cuniculus; test: Inhibition of chymotrypsin like activity of rabbit 20S proteasome assessed as cleavage of Suc-LLVY-AMC substrate at 50 uM after 2 hrs by fluorogenic assay; method in brief: as §4
[10] = as §3; parameters: species or system Oryctolagus cuniculus; method in brief: as §4
[11] = test system: MDA-MB-231; test: Inhibition of chymotrypsin like activity of 20S proteasome in human MDA-MB-231 cells lysates with high catechol-O-methyltransferase activity assessed as cleavage of Suc-LLVY-AMC substrate at 1 to 10 uM after 2 hrs by fluorogenic assay; format: cell-free; method in brief: as §2
[12] = test system: MDA-MB-231; test: Inhibition of 20S proteasome in human MDA-MB-231 cells assessed as accumulation of proteasome substrate at 50 uM after 22 hrs by Western blot; format: cell-based
Method in brief: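 Intact MDA-MB-231 cells were cultured in RPMI 1640 with 10% FBS and penicillin/streptomycin at 37°C and 5% CO2. They were treated with 50 μM compound for 22 h. Accumulation of ubiquitinated proteins, used as a measure of proteasome substrates, was then detected by Western blotting of cell lysates.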

CC(=O)Oc1cc(C(=O)O[C@H]2Cc3ccccc3C[C@H]2OC(=O)c2cc(OC(C)=O)c(OC(C)=O)c(OC(C)=O)c2)cc(OC(C)=O)c1OC(C)=O
growth inhibition (GI) [1]: Active | inhibition at 25 µM [1]: 48% | inhibition [2]: inactive | growth inhibition (GI) [3]: 50% | growth inhibition (GI) [4]: Active

O=C(O[C@@H]1Cc2c(O)cc(O)cc2O[C@@H]1c1cc(O)c(O)c(O)c1)c1cc(O)c(O)c(O)c1 (stereo in doubt; 3) [EPIGALOCATECHIN GALLATE]
IC50 [5]: 170 nM

O=C(O[C@@H]1Cc2c(O)cc(O)cc2O[C@@H]1c1cc(O)c(O)c(O)c1)c1cc(O)c(O)c(O)c1 (stereo in doubt; 1)
inhibition [6]: Active | inhibition [7]: 22% | inhibition [8]: Active

O=C(O[C@H]1Cc2ccccc2C[C@H]1O)c1cc(O)cc(O)c1
inhibition [9]: inactive

O=C(O[C@H]1Cc2ccccc2C[C@H]1OC(=O)c1cc(O)cc(O)c1)c1cc(O)cc(O)c1
IC50 [10]: 29000 nM | inhibition [8]: Active | inhibition [11]: 18%

O=C(O[C@H]1Cc2ccccc2C[C@H]1O)c1cc(O)c(O)c(O)c1
inhibition [9]: inactive

CC(=O)Oc1cc(C(=O)O[C@H]2Cc3ccccc3C[C@H]2OC(C)=O)cc(OC(C)=O)c1OC(C)=O
inhibition [2]: inactive

CC(=O)Oc1cc(OC(C)=O)cc(C(=O)O[C@H]2Cc3ccccc3C[C@H]2OC(=O)c2cc(OC(C)=O)cc(OC(C)=O)c2)c1
growth inhibition (GI) [1]: Active | inhibition at 25 µM [1]: 69% | inhibition [12]: Active | inhibition [2]: inactive | growth inhibition (GI) [4]: Active | inhibition at 50 µM ([4]; MDA-MB-231, 24 h, read-out: INH): 69%

CC(=O)Oc1cc(OC(C)=O)cc(C(=O)O[C@H]2Cc3ccccc3C[C@H]2OC(C)=O)c1
inhibition [2]: inactive

O=C(O[C@@H]1Cc2c(O)cc(O)cc2O[C@@H]1c1cc(O)c(O)c(O)c1)c1cc(O)c(O)c(O)c1 (stereo in doubt; 1) [EPIGALOCATECHIN GALLATE]
IC50 [5]: 86 nM

O=C(O[C@H]1Cc2ccccc2C[C@H]1OC(=O)c1cc(O)c(O)c(O)c1)c1cc(O)c(O)c(O)c1
IC50 [10]: 19000 nM | inhibition [8]: Active | IC50 [5]: 340 nM | inhibition [11]: 10%

CC(=O)Oc1cc(OC(C)=O)c2c(c1)O[C@H](c1cc(OC(C)=O)c(OC(C)=O)c(OC(C)=O)c1)[C@H](OC(=O)c1cc(OC(C)=O)c(OC(C)=O)c(OC(C)=O)c1)C2
inhibition at 25 µM [1]: 42% | inhibition [2]: inactive | growth inhibition (GI) [3]: 0%
